Series [1] addresses T1, Hexokinase-4 (Homo sapiens, UniProt P35557).
T1 sequence (P35557 whole entry): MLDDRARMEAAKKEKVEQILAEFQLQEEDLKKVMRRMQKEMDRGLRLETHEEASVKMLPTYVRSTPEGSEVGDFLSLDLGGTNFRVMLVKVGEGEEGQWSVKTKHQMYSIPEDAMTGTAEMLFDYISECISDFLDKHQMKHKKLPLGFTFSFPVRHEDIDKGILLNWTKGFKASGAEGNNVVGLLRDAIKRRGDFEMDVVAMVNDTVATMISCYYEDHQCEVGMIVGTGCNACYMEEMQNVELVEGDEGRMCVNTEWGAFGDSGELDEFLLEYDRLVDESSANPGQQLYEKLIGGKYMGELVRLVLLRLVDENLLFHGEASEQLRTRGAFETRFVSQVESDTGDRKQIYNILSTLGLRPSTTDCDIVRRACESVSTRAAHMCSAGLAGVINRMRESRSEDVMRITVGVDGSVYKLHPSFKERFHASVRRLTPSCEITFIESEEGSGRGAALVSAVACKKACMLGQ
Briefly: Induction of human pancreatic glucokinase activity at 5 mM glucose concentration. The procedure, abridged:
(§1)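 Enzymatic assay with purified recombinant human pancreatic or liver glucokinase, read as fold increase in activity at 5.0 mM glucose. EC50 is the mean of at least duplicate runs. For the pancreatic enzyme, glucose S0.5 and Vmax were also determined.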

The test system of series [2] is Mus musculus. Description: Increase in oral glucose tolerance in C57BL/J mouse assessed as reduction in glucose area under curve at 300 mg/kg by OGTT. The format is functional. More on the design: scale not given: the % may be the effect or the level left.
For series [3], the target named is Cytochrome P450 2C19 (Homo sapiens, UniProt P33261). Description: Inhibition of CYP2C19 (unknown origin) at 25 to 50 uM. The format is ADME.
Sequence of Cytochrome P450 2C19 (P33261 whole entry): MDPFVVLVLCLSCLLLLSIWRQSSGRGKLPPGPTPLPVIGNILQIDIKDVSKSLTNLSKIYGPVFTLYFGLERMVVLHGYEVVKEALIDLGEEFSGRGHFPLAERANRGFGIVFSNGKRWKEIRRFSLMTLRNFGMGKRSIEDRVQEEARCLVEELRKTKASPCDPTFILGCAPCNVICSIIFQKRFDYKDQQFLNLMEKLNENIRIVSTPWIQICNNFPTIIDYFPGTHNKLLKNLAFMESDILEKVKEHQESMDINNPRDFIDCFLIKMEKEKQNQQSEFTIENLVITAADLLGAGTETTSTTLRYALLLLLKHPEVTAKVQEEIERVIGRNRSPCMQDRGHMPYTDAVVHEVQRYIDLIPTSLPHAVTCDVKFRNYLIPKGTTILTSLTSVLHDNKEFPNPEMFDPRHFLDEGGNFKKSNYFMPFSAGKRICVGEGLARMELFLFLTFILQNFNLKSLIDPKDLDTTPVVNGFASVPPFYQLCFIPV
Series [4] is described as follows: Metabolic stability in dog liver microsomes assessed as compound remaining after 60 mins. The format is ADME, Canis lupus familiaris, Microsome. The note with it: read-out: Stability. The procedure, abridged: (§2)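 Compound incubated for 1 h with mouse, dog or human liver microsomes. Percent of parent compound remaining was measured.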
For orientation: Microsomes from liver hold many membrane-bound enzymes, among them those of drug oxidation.

The target in series [5] is Cytochrome P450 2D6 (Homo sapiens, UniProt P10635). Description: Inhibition of CYP2D6 (unknown origin) at 25 to 50 uM. The format is ADME.
Sequence of Cytochrome P450 2D6 (P10635 whole entry): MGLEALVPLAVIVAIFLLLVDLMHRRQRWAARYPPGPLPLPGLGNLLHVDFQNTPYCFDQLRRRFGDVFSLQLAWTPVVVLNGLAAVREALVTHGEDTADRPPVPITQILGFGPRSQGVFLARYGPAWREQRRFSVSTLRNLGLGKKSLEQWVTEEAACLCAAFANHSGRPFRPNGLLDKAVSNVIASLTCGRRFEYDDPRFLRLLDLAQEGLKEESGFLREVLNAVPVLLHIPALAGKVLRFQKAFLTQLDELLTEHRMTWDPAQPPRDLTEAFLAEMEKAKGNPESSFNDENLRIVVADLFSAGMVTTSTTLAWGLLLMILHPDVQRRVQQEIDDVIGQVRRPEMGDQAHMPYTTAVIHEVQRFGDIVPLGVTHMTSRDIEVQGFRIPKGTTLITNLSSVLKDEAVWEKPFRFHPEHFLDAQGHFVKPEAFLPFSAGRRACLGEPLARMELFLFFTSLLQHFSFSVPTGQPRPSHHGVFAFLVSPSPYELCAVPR
Series [6] concerns the target Cytochrome P450 3A4 (Homo sapiens, UniProt P08684). Description: Inhibition of CYP3A4 (unknown origin) at 25 to 50 uM. The format is ADME.
Series [7] addresses Cytochrome P450 2C9 (Homo sapiens, UniProt P11712). Briefly: Inhibition of CYP2C9 (unknown origin) at 25 to 50 uM. The format is ADME.
A short description of series [8]: Metabolic stability in mouse liver microsomes assessed as compound remaining after 60 mins. The note with it: read-out: Stability. The format is ADME, Microsome. In short, it runs like this: as §2
Series [9] can be described thus: Elimination half life in mouse. The following applies: in vivo, read-out: beta t1/2 (converted). The format is ADME, organism-based. In short, it runs like this: (§3)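 Pharmacokinetics in mice and dogs after a single intravenous dose and a single oral dose. Clearance, volume of distribution, elimination half-life and oral bioavailability (F) were derived.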
The species named for series [10] is Mus musculus. Description: Toxicity in ob/ob mouse assessed as effect on serum lipid level. The format is organism-based. The following applies: in vivo. In short, it runs like this: (§4)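 ob/ob mice dosed orally and repeatedly in a subchronic study. Blood glucose, serum lipids and body weight were monitored.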
The subject of series [11] is Mus musculus. Description: Toxicity in C57BL/J mouse assessed as hypoglycemic risk at 150 mg/kg. The format is organism-based. More on the design: dose 150 mg/kg. The note with it: in vivo. The procedure, abridged: (§5)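 C57BL/J6 mice given oral dosing followed by an oral glucose tolerance test. Plasma glucose was tracked over time and glucose AUC reduction calculated. Several doses were tested, including 50 and 150 mg/kg. Hypoglycemia risk was judged from the glucose profiles.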

For series [12], the target named is T1, Hexokinase-4. Description: Induction of human hepatic glucokinase activity at 5 mM glucose concentration. In short, it runs like this: as §1
Series [13] deals with Mus musculus. Description: Increase in oral glucose tolerance in C57BL/J mouse assessed as reduction in glucose area under curve at 50 mg/kg by OGTT. The format is functional. More on the design: scale not given: the % may be the effect or the level left. In short, it runs like this: as §5
A short description of series [14]: Elimination half life in dog. The following applies: in vivo, read-out: beta t1/2 (converted). The format is ADME, organism-based, Canis lupus familiaris. In short, it runs like this: as §3
The species entered for series [15] is Mus musculus. Description: Toxicity in ob/ob mouse assessed as effect on body weight. The format is organism-based. The following applies: in vivo. In short, it runs like this:
as §4

A short description of series [16]: Bioavailability in mouse. The note with it: in vivo. The format is ADME, organism-based. The procedure, abridged: as §3
The nature of series [17]: Metabolic stability in human liver microsomes assessed as compound remaining after 60 mins. The format is ADME, Microsome. The note with it: read-out: Stability. The procedure, abridged:
as §2

Series [18] concerns the target T2, Cytochrome P450 1A2 (Homo sapiens, UniProt P05177).
T2 sequence (P05177 whole entry): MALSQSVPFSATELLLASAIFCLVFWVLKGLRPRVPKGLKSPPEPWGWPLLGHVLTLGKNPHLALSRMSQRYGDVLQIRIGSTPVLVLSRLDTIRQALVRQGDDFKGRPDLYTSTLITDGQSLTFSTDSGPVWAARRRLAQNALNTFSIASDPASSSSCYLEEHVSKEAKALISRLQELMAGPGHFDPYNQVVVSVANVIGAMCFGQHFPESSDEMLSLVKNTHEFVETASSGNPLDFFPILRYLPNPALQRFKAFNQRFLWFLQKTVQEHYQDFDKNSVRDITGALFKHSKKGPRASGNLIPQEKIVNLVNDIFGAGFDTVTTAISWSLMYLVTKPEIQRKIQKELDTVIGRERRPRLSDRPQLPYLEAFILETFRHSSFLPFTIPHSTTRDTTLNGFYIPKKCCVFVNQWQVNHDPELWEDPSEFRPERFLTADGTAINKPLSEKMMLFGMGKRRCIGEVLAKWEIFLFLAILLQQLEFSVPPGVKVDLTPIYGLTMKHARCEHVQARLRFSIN
Briefly: Inhibition of CYP1A2 (unknown origin) at 25 to 50 uM. The format is ADME.

Series [19] in a line: Bioavailability in dog. The format is ADME, organism-based, Canis lupus familiaris. The note with it: in vivo. In short, it runs like this:
as §3

Series [20] in a line: Volume of distribution in mouse. The format is ADME, organism-based. The following applies: in vivo. The procedure, abridged:
as §3

Series [21] is described as follows: Clearance in mouse. The format is ADME, organism-based. The following applies: in vivo. The procedure, abridged:
as §3

The nature of series [22]: Clearance in dog. The note with it: in vivo. The format is ADME, organism-based, Canis lupus familiaris. In short, it runs like this: as §3
A short description of series [23]: Volume of distribution in dog. The following applies: in vivo. The format is ADME, organism-based, Canis lupus familiaris. The procedure, abridged: as §3

Sequence of Cytochrome P450 3A4 (P08684 whole entry): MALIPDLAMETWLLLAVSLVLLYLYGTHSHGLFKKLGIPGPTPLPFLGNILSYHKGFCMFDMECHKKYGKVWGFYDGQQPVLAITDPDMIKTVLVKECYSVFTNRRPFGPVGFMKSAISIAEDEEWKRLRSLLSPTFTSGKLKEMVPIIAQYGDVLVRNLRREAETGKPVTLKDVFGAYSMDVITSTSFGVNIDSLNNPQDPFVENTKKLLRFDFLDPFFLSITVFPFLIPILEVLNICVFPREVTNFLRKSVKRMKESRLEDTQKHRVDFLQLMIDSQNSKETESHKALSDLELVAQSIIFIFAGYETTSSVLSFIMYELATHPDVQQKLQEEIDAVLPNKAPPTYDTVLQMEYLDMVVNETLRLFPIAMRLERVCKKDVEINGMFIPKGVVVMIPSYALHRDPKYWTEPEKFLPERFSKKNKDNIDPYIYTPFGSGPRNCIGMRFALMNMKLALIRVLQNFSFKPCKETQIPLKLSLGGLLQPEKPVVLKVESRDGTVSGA
Sequence of Cytochrome P450 2C9 (P11712 whole entry): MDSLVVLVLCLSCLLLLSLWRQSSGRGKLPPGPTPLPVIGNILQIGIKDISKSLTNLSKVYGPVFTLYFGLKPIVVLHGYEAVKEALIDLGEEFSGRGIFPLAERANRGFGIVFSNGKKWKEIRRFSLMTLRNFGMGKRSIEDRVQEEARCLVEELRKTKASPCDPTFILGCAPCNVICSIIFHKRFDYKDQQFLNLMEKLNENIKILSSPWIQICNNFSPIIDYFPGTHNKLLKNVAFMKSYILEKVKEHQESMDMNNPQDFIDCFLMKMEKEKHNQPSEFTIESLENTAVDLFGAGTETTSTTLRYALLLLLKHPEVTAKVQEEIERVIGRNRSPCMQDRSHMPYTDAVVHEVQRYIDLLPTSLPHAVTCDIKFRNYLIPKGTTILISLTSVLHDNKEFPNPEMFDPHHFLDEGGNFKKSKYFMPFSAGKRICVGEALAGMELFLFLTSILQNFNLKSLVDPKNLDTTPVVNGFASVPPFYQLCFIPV

The EC50 is the concentration needed to bring the measured effect to its halfway point. As to `COC[C@H](C)Oc1cc(/C=C/c2cc(F)ccc2F)cc(C(=O)Nc2ccn(C)n2)c1`, in series [1], the response was half-maximal at 0.2 µM (EC50).
Same read-out and setting: with `COC[C@H](C)Oc1cc(CCc2c(F)cccc2F)cc(C(=O)Nc2ccn(C)n2)c1` the figure was 0.131 µM; with `COC[C@H](C)Oc1cc(/C=C/c2ccccc2F)cc(C(=O)Nc2ccn(C)n2)c1`, 0.08 µM.
`CN(C)C(=N)NC(=N)N` [METFORMIN]: the Activity in series [2] was 29.9%.
Take `COC[C@H](C)Oc1cc(CCc2cc(F)cc(F)c2F)cc(C(=O)Nc2ccn(C)n2)c1`: in series [1], the EC50 came to 0.855 µM.
Same read-out and setting: with `COC[C@H](C)Oc1cc(/C=C/c2cc(F)cc(F)c2F)cc(C(=O)Nc2ccc(C(=O)O)cn2)c1` the figure was 0.778 µM; with `COC[C@H](C)Oc1cc(CCc2ccc(F)cc2)cc(C(=O)Nc2ccn(C)n2)c1`, 0.216 µM; with `COC[C@H](C)Oc1cc(/C=C/c2ccc([N+](=O)[O-])cc2)cc(C(=O)Nc2ccc(C(=O)O)cn2)c1`, 0.284 µM.
On the same count and under the same terms, with `COC[C@H](C)Oc1cc(CCc2ccc(F)cc2F)cc(C(=O)Nc2ccn(C)n2)c1` the figure was 0.184 µM; with `COC[C@H](C)Oc1cc(/C=C/c2ccc(F)cc2)cc(C(=O)Nc2ccn(C)n2)c1`, 0.119 µM.
As usually defined, the bioavailability is dose-corrected exposure relative to a reference, in per cent. As a reminder, the Vd is the apparent volume that relates the amount in the body to the concentration in plasma or blood. In general, clearance refers to a measure of how efficiently the substance is removed, as volume per time. Consider `COC[C@H](C)Oc1cc(CCc2c(F)cccc2F)cc(C(=O)Nc2ccc(C(=O)O)cn2)c1`, for which the “inhibition (INH)” value in series [3], in series [5], in series [6], in series [7] and in [18] was “Not Active” each time. For the same compound, the remaining at 1 h in series [4], in [8] and in series [17] was above 60% each time. The half-life in series [9] and in series [14] was 2.6 h each time. Besides, the Activity entry in [10] is recorded as “Non-toxic”; in series [11], “Toxic”; in [13], 29.6%; in series [15] it was “Non-toxic”. For the same compound, the figures for the EC50 in [12] and in series [1] were 0.085 µM and 0.07 µM, respectively. Also, the bioavailability in series [16] worked out at 66%; in series [19], 85%. Also, the Vd in series [20] amounted to 0.33 L/kg; in series [23], 0.49 L/kg. For the same compound, the clearance was 0.15 L/h/kg in series [21] and 0.43 L/h/kg in [22].
For `COC[C@H](C)Oc1cc(/C=C/c2cccc(C)n2)cc(C(=O)Nc2ccn(C)n2)c1`, in series [1], the response was half-maximal at 0.132 µM (EC50).
Still for that read-out and setting: as for `COC[C@H](C)Oc1cc(/C=C/c2ccc(F)cc2F)cc(C(=O)Nc2ccn(C)n2)c1`, the figure is 0.109 µM; as for `COC[C@H](C)Oc1cc(/C=C/c2ccccc2OC)cc(C(=O)Nc2ccn(C)n2)c1`, 0.115 µM; as for `COC[C@H](C)Oc1cc(/C=C/c2ccccc2[N+](=O)[O-])cc(C(=O)Nc2ccn(C)n2)c1`, 0.283 µM.
Still for that read-out and setting: with `COC[C@H](C)Oc1cc(/C=C/c2cc(F)cc(F)c2F)cc(C(=O)Nc2ccn(C)n2)c1` the figure was 0.848 µM; with `COC[C@H](C)Oc1cc(/C=C/c2ccc([N+](=O)[O-])cc2)cc(C(=O)Nc2ccn(C)n2)c1`, 0.852 µM.
`COC[C@H](C)Oc1cc(/C=C/c2c(F)cccc2F)cc(C(=O)Nc2ccn(C)n2)c1` yielded an EC50 in series [1] of 0.161 µM.
Compound `COC[C@H](C)Oc1cc(Oc2cc(F)cc(F)c2)cc(C(=O)Nc2ccc(C(=O)O)cn2)c1` registered a bioavailability in series [19] of 100%.
